Results published in ChEMBL document CHEMBL1156074, “Diazo transfer-click reaction route to new, lipophilic teicoplanin and ristocetin aglycon derivatives with high antibacterial and anti-influenza virus activity: an aggregation and receptor binding study” (J Med Chem, 2009).
Values after ≈ are worked out from the molar mass of the structure shown. Active and inactive are the calls of the source.

Assays:
Influenza A virus [1] = assay: Antiviral activity against Influenza A virus (A/Puerto Rico/8/34(H1N1)) assessed as cell viability by cell-based MTS assay; type: functional, organism-based; conditions: A/Puerto Rico/8/1934(H1N1)
In short: (§1)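 Cell-based influenza assay. The read-out is cell viability by the colorimetric formazan-based MTS assay. EC50 is the concentration giving 50% inhibition of the virus-induced cytopathic effect.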

Influenza A virus [2] = assay: Antiviral activity against Influenza A virus (A/Puerto Rico/8/34(H1N1)) assessed as inhibition of virus-induced cytopathic effect by cell-based assay; type: functional, organism-based, A/Puerto Rico/8/1934(H1N1)
In short: (§2)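 Virus-induced cytopathic effect is scored visually in infected cell cultures. EC50 is defined as the compound concentration producing 50% inhibition of the CPE. A compound is recorded as not active when there is no inhibition at the highest concentration tested or at a subtoxic concentration.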

H3N2 subtype [3] = assay: Antiviral activity against Influenza A virus (A/Hong Kong/7/87(H3N2)) assessed as inhibition of virus-induced cytopathic effect by cell-based assay; type: functional, organism-based; conditions: A/Hong Kong/7/1987(H3N2); in short: as §2
H3N2 subtype [4] = assay: Antiviral activity against Influenza A virus (A/Hong Kong/7/87(H3N2)) assessed as cell viability by cell-based MTS assay; type: functional, organism-based; conditions: A/Hong Kong/7/1987(H3N2); in short: as §1
Influenza B virus [5] = assay: Antiviral activity against Influenza B virus (B/Hong Kong/5/72) assessed as inhibition of virus-induced cytopathic effect by cell-based assay; type: functional; conditions: B/Hong Kong/05/1972; in short: as §2
Influenza B virus [6] = assay: Antiviral activity against Influenza B virus (B/Hong Kong/5/72) assessed as cell viability by cell-based MTS assay; type: functional; conditions: B/Hong Kong/05/1972; in short: as §1
Influenza B virus [7] = assay: Antiviral activity against Influenza B virus (B/Hong Kong/5/72) assessed as inhibition of virus-induced cytopathic effect at highest concentration by cell-based assay; type: functional; conditions: B/Hong Kong/05/1972; in short: as §2
Influenza B virus [8] = assay: Antiviral activity against Influenza B virus (B/Hong Kong/5/72) assessed as cell viability at subtoxic concentration by cell-based MTS assay; type: functional; conditions: B/Hong Kong/05/1972
Enterococcus faecalis [9] = assay: Antibacterial activity against vancomycin-resistant and teicoplanin-sensitive Enterococcus faecalis ATCC 51299 harboring vanB gene after 18 hrs by broth microdilution method; type: functional; conditions: ATCC 51299, 18 h
Bacillus subtilis [10] = assay: Antibacterial activity against Bacillus subtilis ATCC 6633 after 18 hrs by broth microdilution method; type: functional; conditions: ATCC 6633, 18 h
Staphylococcus aureus [11] = assay: Antibacterial activity against methicillin-sensitive Staphylococcus aureus ATCC 33591 after 18 hrs by broth microdilution method; type: functional; conditions: ATCC 33591, 18 h
Enterococcus faecalis [12] = assay: Antibacterial activity against vancomycin and teicoplanin-sensitive Enterococcus faecalis ATCC 29212 after 18 hrs by broth microdilution method; type: functional; conditions: ATCC 29212, 18 h
[13] = test system: Staphylococcus epidermidis; assay: Antibacterial activity against biofilm of Staphylococcus epidermidis ATCC 35984 after 18 hrs by broth microdilution method; type: functional; conditions: RP62A
Staphylococcus aureus [14] = assay: Antibacterial activity against methicillin-sensitive Staphylococcus aureus ATCC 29213 after 18 hrs by broth microdilution method; type: functional; conditions: ATCC 29213, 18 h
[15] = test system: Staphylococcus epidermidis; assay: Antibacterial activity against Staphylococcus epidermidis after 18 hrs by broth microdilution method; type: functional
Enterococcus faecalis [16] = assay: Antibacterial activity against vancomycin and teicoplanin-resistant Enterococcus faecalis 15376 harboring vanA gene after 18 hrs by broth microdilution method; type: functional; conditions: Enterococcus faecalis, 15376, 18 h
[17] = Octanol-aqueous buffer partition coefficient, log P at pH 7 by shake-flask method; type: physicochemical
Bacillus subtilis [18] = assay: Bactericidal activity against Bacillus subtilis ATCC 6633 after overnight incubation; type: functional
Influenza A virus [19] = assay: Antiviral activity against Influenza A virus (A/Puerto Rico/8/34(H1N1)) assessed as inhibition of virus-induced cytopathic effect at highest concentration by cell-based assay; type: functional, organism-based; conditions: A/Puerto Rico/8/1934(H1N1); in short: as §2
Enterococcus faecalis [20] = assay: Bactericidal activity against vancomycin and teicoplanin-resistant Enterococcus faecalis 15376 harboring vanA gene after overnight incubation; type: functional
H3N2 subtype [21] = assay: Antiviral activity against Influenza A virus (A/Hong Kong/7/87(H3N2)) assessed as inhibition of virus-induced cytopathic effect at highest concentration by cell-based assay; type: functional, organism-based; conditions: A/Hong Kong/7/1987(H3N2); in short: as §2
Enterococcus faecalis [22] = assay: Bactericidal activity against vancomycin and teicoplanin-sensitive Enterococcus faecalis ATCC 29212 after overnight incubation; type: functional
[23] = test system: Staphylococcus epidermidis; assay: Bactericidal activity against biofilm of Staphylococcus epidermidis ATCC 35984 after overnight incubation; type: functional; conditions: RP62A
Influenza A virus [24] = assay: Antiviral activity against Influenza A virus (A/Puerto Rico/8/34(H1N1)) assessed as cell viability at subtoxic concentration by cell-based MTS assay; type: functional, organism-based; conditions: A/Puerto Rico/8/1934(H1N1)
Enterococcus faecalis [25] = assay: Bactericidal activity against vancomycin-resistant and teicoplanin-sensitive Enterococcus faecalis ATCC 51299 harboring vanB gene after overnight incubation; type: functional
Staphylococcus aureus [26] = assay: Bactericidal activity against methicillin-sensitive Staphylococcus aureus ATCC 29213 after overnight incubation; type: functional
H3N2 subtype [27] = assay: Antiviral activity against Influenza A virus (A/Hong Kong/7/87(H3N2)) assessed as cell viability at subtoxic concentration by cell-based MTS assay; type: functional, organism-based; conditions: A/Hong Kong/7/1987(H3N2)
Staphylococcus aureus [28] = assay: Bactericidal activity against methicillin-sensitive Staphylococcus aureus ATCC 33591 after overnight incubation; type: functional
[29] = test system: Staphylococcus epidermidis; assay: Bactericidal activity against Staphylococcus epidermidis after overnight incubation; type: functional
Enterococcus = assay: Antibacterial activity against vancomycin and teicoplanin-resistant Enterococcus harboring vanA resistance gene; type: functional
[30] = Influenza A virus, A/Puerto Rico/8/1934(H1N1)

NC(=O)c1ncn([C@@H]2O[C@H](CO)[C@@H](O)[C@H]2O)n1 [RIBAVIRIN] showed an EC50 (Influenza A virus [1]) of 9.7 µM, an EC50 (Influenza A virus [2]) of 9 µM and an EC50 (H3N2 subtype [3]) of 9000 nM. For the same molecule, the EC50 (H3N2 subtype [4]) was 6000 nM, the EC50 (Influenza B virus [5]) was 9 µM and the EC50 (Influenza B virus [6]) was 3600 nM.

In the case of NC12CC3CC(CC(C3)C1)C2 [AMANTADINE], the EC50 (Influenza A virus [1]) is reported as 35 µM, the EC50 (Influenza A virus [2]; [30]) is reported as 45 µM and the EC50 (H3N2 subtype [3]) is reported as 800 nM. For the same molecule, the EC50 (H3N2 subtype [4]) was 400 nM, the inhibition (Influenza B virus [7]) was “inactive” and the inhibition (Influenza B virus [8]) was “inactive”.

Work on CC(N)C12CC3CC(CC(C3)C1)C2 (configuration not stated) [RIMANTADINE] yielded an EC50 (Influenza A virus [1]) of 13 µM, an EC50 (Influenza A virus [2]; [30]) of 10 µM and an EC50 (H3N2 subtype [3]) of 100 nM. The EC50 (H3N2 subtype [4]) was 200 nM, the inhibition (Influenza B virus [7]) was “inactive” and the inhibition (Influenza B virus [8]) was “inactive”.

For COC(=O)[C@H]1NC(=O)[C@H]2NC(=O)[C@H](NC(=O)[C@@H]3NC(=O)[C@H]4NC(=O)[C@H](NC(=O)[C@H](N=[N+]=[N-])c5ccc(O)c(c5)Oc5cc4cc(O)c5C)[C@H](O)c4ccc(cc4)Oc4cc3cc(c4O)Oc3ccc(cc3)[C@H]2O)c2ccc(O)c(c2)-c2c(O)cc(O)cc21, the EC50 (Influenza A virus [1]) was 8.8 µM, the EC50 (Influenza A virus [2]; [30]) was 9 µM and the EC50 (H3N2 subtype [3]) was 20000 nM. The EC50 (H3N2 subtype [4]) was 9200 nM.

With CCCCCCCCCCOCc1cn([C@H]2C(=O)N[C@H]3C(=O)N[C@H](C(=O)N[C@H]4C(=O)N[C@H]5C(=O)N[C@H](C(=O)N[C@@H](C(=O)OC)c6cc(O)cc(O)c6-c6cc5ccc6O)[C@H](O)c5ccc(cc5)Oc5cc4cc(c5O)Oc4ccc(cc4)[C@H]3O)c3cc(O)c(C)c(c3)Oc3cc2ccc3O)nn1 the EC50 (Influenza A virus [1]) was 0.1 µM, the MIC (Enterococcus faecalis [9]) was > 256 µg/mL and the EC50 (Influenza A virus [2]; [30]) was 0.1 µM. For the same molecule, the MIC (Bacillus subtilis [10]) was > 256 µg/mL, the EC50 (H3N2 subtype [3]) was 200 nM and the EC50 (H3N2 subtype [4]) was 500 nM. The MIC (Staphylococcus aureus [11]) was > 256 µg/mL, the MIC (Enterococcus faecalis [12]) was > 256 µg/mL and the MIC [13] was > 256 µg/mL. For the same molecule, the EC50 (Influenza B virus [5]) was 0.2 µM, the MIC (Staphylococcus aureus [14]) was > 256 µg/mL and the MIC [15] was > 256 µg/mL. The MIC (Enterococcus faecalis [16]) was > 256 µg/mL and the EC50 (Influenza B virus [6]) was 200 nM.

In the case of COC(=O)[C@@H]1NC(=O)[C@H]2NC(=O)[C@H](NC(=O)[C@@H]3NC(=O)[C@H]4NC(=O)[C@H](NC(=O)[C@H](N=[N+]=[N-])c5ccc(O)c(c5)Oc5cc4cc(O)c5C)[C@H](O)c4ccc(cc4)Oc4cc3cc(c4O)Oc3ccc(cc3)[C@H]2O)c2ccc(O)c(c2)-c2c(O)cc(O)cc21, the logD [17] is reported as 0.29, the inhibition (Influenza B virus [7]) is reported as “inactive” and the inhibition (Influenza B virus [8]) is reported as “inactive”.

In the case of CCCCCCCCCCOCc1cn([C@H]2C(=O)N[C@@H]3Cc4ccc(c(Cl)c4)Oc4cc5cc(c4O)Oc4ccc(cc4Cl)[C@@H](O[C@@H]4O[C@H](CO)[C@@H](O)[C@H](O)[C@H]4NC(C)=O)[C@@H]4NC(=O)[C@H](NC(=O)[C@@H]5NC(=O)[C@@H](NC3=O)c3cc(O)cc(c3)Oc3cc2ccc3O)c2ccc(O)c(c2)-c2c(O)cc(O)cc2[C@H](C(=O)O)NC4=O)nn1, the MIC (Enterococcus faecalis [9]) is reported as 0.5 µg/mL (≈ 0.308 µM), the MBC (Bacillus subtilis [18]) is reported as 0.25 µg/mL (≈ 0.154 µM) and the MIC (Bacillus subtilis [10]) is reported as 2 µg/mL (≈ 1.23 µM). The inhibition (Influenza A virus [19]) was “inactive”, the MBC (Enterococcus faecalis [20]) was 0.25 µg/mL (≈ 0.154 µM) and the inhibition (H3N2 subtype [21]) was “inactive”. It also gave an MBC (Enterococcus faecalis [22]) of 0.25 µg/mL (≈ 0.154 µM), an MBC [23] of 0.25 µg/mL (≈ 0.154 µM) and an MIC (Staphylococcus aureus [11]) of 0.5 µg/mL (≈ 0.308 µM). For the same molecule, the inhibition (Influenza B virus [7]) was “inactive”, the MIC (Enterococcus faecalis [12]) was 0.5 µg/mL (≈ 0.308 µM) and the inhibition (Influenza B virus [8]) was “inactive”. The inhibition (Influenza A virus [24]) was “inactive”, the MIC [13] was 0.5 µg/mL (≈ 0.308 µM) and the MBC (Enterococcus faecalis [25]) was 0.25 µg/mL (≈ 0.154 µM). For the same molecule, the MIC (Staphylococcus aureus [14]) was 0.5 µg/mL (≈ 0.308 µM), the MBC (Staphylococcus aureus [26]) was 0.25 µg/mL (≈ 0.154 µM) and the MIC [15] was 0.5 µg/mL (≈ 0.308 µM). For the same molecule, the inhibition (H3N2 subtype [27]) was “inactive”, the MBC (Staphylococcus aureus [28]) was 0.25 µg/mL (≈ 0.154 µM) and the MIC (Enterococcus faecalis [16]) was 0.5 µg/mL (≈ 0.308 µM). It also gave an MBC [29] of 0.5 µg/mL (≈ 0.308 µM).

In the case of CN[C@H](CC(C)C)C(=O)N[C@H]1C(=O)N[C@@H](CC(N)=O)C(=O)N[C@H]2C(=O)N[C@H]3C(=O)N[C@H](C(=O)N[C@H](C(=O)O)c4cc(O)cc(O)c4-c4cc3ccc4O)[C@H](O[C@H]3C[C@](C)(N)[C@@H](O)[C@H](C)O3)c3ccc(c(Cl)c3)Oc3cc2cc(c3O[C@@H]2O[C@H](CO)[C@@H](O)[C@H](O)[C@H]2O[C@H]2C[C@](C)(NCc3ccc(-c4ccc(Cl)cc4)cc3)[C@@H](O)[C@H](C)O2)Oc2ccc(cc2Cl)[C@H]1O [ORITAVANCIN], the MIC (Enterococcus) is reported as < 1 µg/mL.
